Laboratory results as given in publication PMC4227816 (Journal of the American Chemical Society, 2014).
Counter-ions that a name gives are not always drawn.

Test system: HIV-1RF challenged T-lymphoblastic CEM-SS cells
Test: XTT anti-HIV-1 cytopathicity assay in CEM-SS cells
Type: cell-based
Outline: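 CEM-SS cells grown in phenol red-free RPMI 1640 with 5% FBS, 2 mM L-glutamine and 50 μg/mL gentamicin. Washed log-phase cells seeded at 5 × 10^3 per well with serial dilutions of compound in DMSO. HIV-1RF diluted to give 80–90% cell kill at 6 days, with parallel uninfected wells for toxicity. Incubated 6 days at 37 °C, viability read by XTT, in triplicate.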

## CC(=O)c1ccc2c(c1)N(CCCN(C)C)c1ccccc1S2 [Acepromazine maleate]
  protective effect against HIV-1-induced cytopathicity (in words): not protective
